# Activity calls are given as the source filed them. The rule behind the calls is not given here.
# Key:
# [1] = system: TMD8; test: Cytotoxicity against human TMD8 cells incubated for 48 hrs by celltitre glo 2.0 assay; format: functional, cell-based; details: TMD8, 48 h
# [2] = Cytotoxicity against human MINO cells incubated for 48 hrs by celltitre glo 2.0 assay; format: functional, cell-based
# [3] = target: T1, Protein cereblon/Tyrosine-protein kinase BTK (Homo sapiens, UniProt Q06187+Q96SW2); test: PROTAC activity at BTK/CRBN protein protein interaction in human JeKo-1 cell assessed as degradation of BTK incubated for 17 hrs measured by Western blot analysis; format: cell-based
# Method in brief: (§1)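 Ramos or JeKo-1 cells (2 × 10^6 per well) were exposed for 17 h to 3000–0.15 nM PROTAC in 3-fold steps. Cells were lysed and analysed by western blot, with BTK normalised to β-actin. DC50 and Dmax come from the dose-response; DC50 is the mean ± SD of two independent experiments.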
# Target sequence in this assay (Q06187 whole entry): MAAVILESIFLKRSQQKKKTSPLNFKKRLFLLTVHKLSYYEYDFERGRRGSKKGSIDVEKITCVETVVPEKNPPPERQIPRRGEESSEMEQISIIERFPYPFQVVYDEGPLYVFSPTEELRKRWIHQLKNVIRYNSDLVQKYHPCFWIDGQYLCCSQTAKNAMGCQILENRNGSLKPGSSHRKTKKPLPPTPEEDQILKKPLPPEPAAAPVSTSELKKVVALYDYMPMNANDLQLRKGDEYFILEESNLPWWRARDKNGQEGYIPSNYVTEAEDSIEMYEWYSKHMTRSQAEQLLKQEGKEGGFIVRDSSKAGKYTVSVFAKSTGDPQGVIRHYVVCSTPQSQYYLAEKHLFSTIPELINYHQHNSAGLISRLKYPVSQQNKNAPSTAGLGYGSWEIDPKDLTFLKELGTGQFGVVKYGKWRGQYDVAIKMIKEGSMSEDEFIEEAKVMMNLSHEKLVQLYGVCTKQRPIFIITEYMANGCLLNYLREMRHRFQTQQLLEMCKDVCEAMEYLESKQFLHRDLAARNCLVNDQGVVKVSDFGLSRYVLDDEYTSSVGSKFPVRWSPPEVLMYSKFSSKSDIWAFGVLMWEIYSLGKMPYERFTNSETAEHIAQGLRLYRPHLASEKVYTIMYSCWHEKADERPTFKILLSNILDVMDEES
# Target sequence in this assay (Q96SW2 whole entry): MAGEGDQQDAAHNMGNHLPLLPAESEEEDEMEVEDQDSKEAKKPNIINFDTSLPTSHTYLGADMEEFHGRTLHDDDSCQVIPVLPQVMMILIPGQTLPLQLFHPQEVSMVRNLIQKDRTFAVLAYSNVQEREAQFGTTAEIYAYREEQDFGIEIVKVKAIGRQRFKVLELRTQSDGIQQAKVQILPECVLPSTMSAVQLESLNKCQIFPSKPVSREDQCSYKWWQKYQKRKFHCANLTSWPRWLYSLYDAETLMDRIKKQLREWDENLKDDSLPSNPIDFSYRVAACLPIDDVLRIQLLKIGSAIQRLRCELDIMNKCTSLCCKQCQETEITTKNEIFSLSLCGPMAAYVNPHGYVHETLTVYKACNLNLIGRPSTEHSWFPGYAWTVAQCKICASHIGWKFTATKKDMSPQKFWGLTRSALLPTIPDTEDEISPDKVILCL
# [4] = target: T1, Protein cereblon/Tyrosine-protein kinase BTK; test: PROTAC activity at BTK/CRBN protein protein interaction in human Ramos cell assessed as degradation of BTK incubated for 17 hrs measured by Western blot analysis relative to control; format: cell-based; method in brief: as §1
# Target sequence in this assay (Q06187 2-659 limits assumed): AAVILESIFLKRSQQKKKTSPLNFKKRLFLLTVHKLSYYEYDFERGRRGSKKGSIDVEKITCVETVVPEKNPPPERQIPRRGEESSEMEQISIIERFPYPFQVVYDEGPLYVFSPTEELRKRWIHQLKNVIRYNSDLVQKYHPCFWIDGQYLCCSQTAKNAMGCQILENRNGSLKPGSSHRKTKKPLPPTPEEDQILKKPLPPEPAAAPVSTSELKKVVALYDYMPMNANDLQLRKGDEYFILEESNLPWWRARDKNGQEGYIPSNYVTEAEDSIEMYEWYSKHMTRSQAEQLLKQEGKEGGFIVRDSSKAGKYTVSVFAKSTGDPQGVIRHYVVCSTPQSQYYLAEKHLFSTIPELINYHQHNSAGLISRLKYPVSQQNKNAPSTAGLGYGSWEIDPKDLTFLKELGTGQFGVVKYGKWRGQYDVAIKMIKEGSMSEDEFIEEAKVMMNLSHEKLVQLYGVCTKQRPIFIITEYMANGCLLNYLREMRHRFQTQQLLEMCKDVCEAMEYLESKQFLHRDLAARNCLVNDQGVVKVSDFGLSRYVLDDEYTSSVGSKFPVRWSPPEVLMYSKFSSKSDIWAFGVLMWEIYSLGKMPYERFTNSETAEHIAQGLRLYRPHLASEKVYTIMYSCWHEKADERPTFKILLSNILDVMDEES
# Target sequence in this assay (Q96SW2 whole entry partner): as the sequence (Q96SW2 whole entry) above
# [5] = target: T1, Protein cereblon/Tyrosine-protein kinase BTK; test: PROTAC activity at BTK/CRBN protein protein interaction in human JeKo-1 cell assessed as degradation of BTK incubated for 17 hrs measured by Western blot analysis relative to control; format: cell-based; method in brief: as §1
# Target sequence in this assay (Q06187 2-659 limits assumed): as the sequence (Q06187 2-659 limits assumed) above
# Target sequence in this assay (Q96SW2 whole entry partner): as the sequence (Q96SW2 whole entry) above
# [6] = target: T1, Protein cereblon/Tyrosine-protein kinase BTK; test: PROTAC activity at BTK/CRBN protein protein interaction in human Ramos cell assessed as degradation of BTK incubated for 17 hrs measured by Western blot analysis; format: cell-based; method in brief: as §1
# Target sequence in this assay (Q06187 whole entry): as the sequence (Q06187 whole entry) above
# Target sequence in this assay (Q96SW2 whole entry): as the sequence (Q96SW2 whole entry) above
# [7] = target: Protein cereblon (Homo sapiens, UniProt Q96SW2); test: Inhibition of CRBN in HEK293 cells using NanoGlo substrate incubated for 2 hrs by NanoBRET assay; format: cell-based
# [8] = target: T1, Protein cereblon/Tyrosine-protein kinase BTK; test: PROTAC activity at Halo-tagged CRBN/NanoLuc fusion tagged BTK transfected in HEK293 cells assessed as degradation of BTK by measuring ternary complex formation using NanoGlo substrate preincubated with proteasome inhibitor MG-132 for 30 mins followed by compound and substrate addition incubated for 2.5 hrs measured by NANOBRET assay relative to 4-((2-((S)-4-(6-((2'-(7,7-Dimethyl-1-oxo-1,3,4,6,7,8-hexahydro-2H-cyclopenta[4,5]pyrrolo[1,2-a]pyrazin-2-yl)-3'-(hydroxymethyl)-1-methyl-6-oxo-1,6-dihydro-[3,4'-bipyridin]-5-yl)amino)pyridin-3-yl)-3-methylpiperazin-1-yl)-2-oxoethyl)amino)-2-(2,6-dioxopiperidin-3-yl)isoindoline-1,3-dione; format: cell-based; parameters: scale not given: the % may be the effect or the level left
# Target sequence in this assay (Q06187 2-659 limits assumed): as the sequence (Q06187 2-659 limits assumed) above
# Target sequence in this assay (Q96SW2 whole entry partner): as the sequence (Q96SW2 whole entry) above
# [9] = target: T2, Tyrosine-protein kinase BTK (Homo sapiens, UniProt Q06187); test: Inhibition of BTK in HEK293 cells using NanoGlo substrate incubated for 2 hrs by NanoBRET assay; format: cell-based
# T2 sequence (Q06187 whole entry): as the sequence (Q06187 whole entry) above
# [10] = target: T2, Tyrosine-protein kinase BTK; test: Binding affinity to full length BTK (unknown origin) assessed as dissociation constant measured at 37 degree C by TR-FRET assay
# [11] = target: T2, Tyrosine-protein kinase BTK; test: Potency index, ratio of test compound Kd to GDC-0853 Kd for full length BTK (unknown origin)
# [12] = system: MINO; test: Induction of apoptosis in human MINO cells measured after 48 hrs by Annexin-V/propidium iodide staining based flow cytometric analysis; format: functional, cell-based; details: dose 0.15-3000 nM
# Method in brief: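 Cells plated at 2 × 10^6 per well and treated 48 h at 3,000–0.15 nM (3-fold dilutions) or 1% DMSO. Harvested, washed in cold PBS, stained with Annexin V Alexa Fluor 488/propidium iodide, analysed by flow cytometry for % live, apoptotic and necrotic cells. Mean of two independent experiments.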
# [13] = target: von Hippel-Lindau disease tumor suppressor/Tyrosine-protein kinase BTK (Homo sapiens) (UniProt Q06187+P40337); test: PROTAC activity at BTK/VHL protein protein interaction in human Ramos cell assessed as degradation of BTK incubated less than 3000 nM for 17 hrs measured by Western blot analysis
# von Hippel-Lindau disease tumor suppressor/Tyrosine-protein kinase BTK (Homo sapiens), sequence (P40337 whole entry partner): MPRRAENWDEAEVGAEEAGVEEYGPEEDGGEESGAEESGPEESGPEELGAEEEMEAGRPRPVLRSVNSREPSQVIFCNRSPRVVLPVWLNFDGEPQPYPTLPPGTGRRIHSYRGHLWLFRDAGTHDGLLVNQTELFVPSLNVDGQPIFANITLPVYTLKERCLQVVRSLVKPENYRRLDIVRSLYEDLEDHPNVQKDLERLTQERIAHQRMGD
# von Hippel-Lindau disease tumor suppressor/Tyrosine-protein kinase BTK (Homo sapiens), sequence (Q06187 2-659 limits assumed): as the sequence (Q06187 2-659 limits assumed) above
# [14] = target: Tyrosine-protein kinase FRK (Homo sapiens) (UniProt P42685); test: Degradation of FRK in human TMD8 cells by measuring protein level at 111 nM for 6 hrs using label free proteomic analysis; format: cell-based
# Tyrosine-protein kinase FRK (Homo sapiens), sequence (P42685 whole entry): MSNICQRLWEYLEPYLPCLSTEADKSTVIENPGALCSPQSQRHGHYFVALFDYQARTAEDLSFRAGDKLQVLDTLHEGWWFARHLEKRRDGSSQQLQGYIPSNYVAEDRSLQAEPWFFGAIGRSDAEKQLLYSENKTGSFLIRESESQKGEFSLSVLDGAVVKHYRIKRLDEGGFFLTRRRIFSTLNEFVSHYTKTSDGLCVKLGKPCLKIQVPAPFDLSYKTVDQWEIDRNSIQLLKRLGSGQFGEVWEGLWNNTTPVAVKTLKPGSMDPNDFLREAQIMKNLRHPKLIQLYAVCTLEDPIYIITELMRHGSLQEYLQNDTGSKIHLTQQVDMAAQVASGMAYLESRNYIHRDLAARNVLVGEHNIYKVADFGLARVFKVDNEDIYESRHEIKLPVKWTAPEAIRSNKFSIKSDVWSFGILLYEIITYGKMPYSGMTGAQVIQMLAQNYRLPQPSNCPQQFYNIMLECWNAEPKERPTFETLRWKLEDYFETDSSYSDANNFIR
# Method in brief: (§2)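 TMD8 cells (2 × 10^6) given 111 nM or DMSO for 6 h in duplicate. Lysed in 5% SDS/50 mM TEAB pH 8.5. 200 μg protein reduced (10 mM DTT, 55 °C, 30 min), alkylated (50 mM iodoacetamide), S-Trap processed, then LC-MS/MS. Label-free matched-peptide quantitation against DMSO, human UniProt; Benjamini–Hochberg-corrected p-values.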
# [15] = target: Zinc finger protein Aiolos (Homo sapiens) (UniProt Q9UKT9); test: Degradation of IKZF3 in human TMD8 cells by measuring protein level at 111 nM for 6 hrs using label free proteomic analysis; format: cell-based; method in brief: as §2
# [16] = target: Tyrosine-protein kinase CSK (Homo sapiens) (UniProt P41240); test: Degradation of CSK in human TMD8 cells by measuring protein level at 111 nM for 6 hrs using label free proteomic analysis; format: cell-based; method in brief: as §2
# [17] = target: Eukaryotic peptide chain release factor GTP-binding subunit ERF3A (Homo sapiens) (UniProt P15170); test: Degradation of […] in human TMD8 cells by measuring protein level at 111 nM for 6 hrs using label free proteomic analysis; format: cell-based; method in brief: as §2
# Eukaryotic peptide chain release factor GTP-binding subunit ERF3A (Homo sapiens), sequence (P15170 whole entry): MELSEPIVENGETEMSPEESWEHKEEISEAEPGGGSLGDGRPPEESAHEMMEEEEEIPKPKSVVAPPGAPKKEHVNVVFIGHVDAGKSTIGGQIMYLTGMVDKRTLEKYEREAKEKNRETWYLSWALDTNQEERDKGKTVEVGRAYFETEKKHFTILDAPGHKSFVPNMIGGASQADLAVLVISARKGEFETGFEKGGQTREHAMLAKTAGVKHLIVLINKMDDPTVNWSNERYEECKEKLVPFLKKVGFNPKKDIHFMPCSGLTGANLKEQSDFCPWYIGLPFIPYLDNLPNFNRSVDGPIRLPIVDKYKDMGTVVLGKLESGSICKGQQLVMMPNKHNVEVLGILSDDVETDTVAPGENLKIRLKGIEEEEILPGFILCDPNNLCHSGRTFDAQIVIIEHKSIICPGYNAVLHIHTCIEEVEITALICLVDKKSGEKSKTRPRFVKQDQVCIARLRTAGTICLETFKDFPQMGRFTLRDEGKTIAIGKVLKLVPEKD
# [18] = target: T3, Zinc finger protein 280D (Homo sapiens) (UniProt Q6N043); test: Degradation of […] in human TMD8 cells by measuring protein level at 111 nM for 6 hrs using label free proteomic analysis; format: cell-based; method in brief: as §2
# T3 sequence (whole entry): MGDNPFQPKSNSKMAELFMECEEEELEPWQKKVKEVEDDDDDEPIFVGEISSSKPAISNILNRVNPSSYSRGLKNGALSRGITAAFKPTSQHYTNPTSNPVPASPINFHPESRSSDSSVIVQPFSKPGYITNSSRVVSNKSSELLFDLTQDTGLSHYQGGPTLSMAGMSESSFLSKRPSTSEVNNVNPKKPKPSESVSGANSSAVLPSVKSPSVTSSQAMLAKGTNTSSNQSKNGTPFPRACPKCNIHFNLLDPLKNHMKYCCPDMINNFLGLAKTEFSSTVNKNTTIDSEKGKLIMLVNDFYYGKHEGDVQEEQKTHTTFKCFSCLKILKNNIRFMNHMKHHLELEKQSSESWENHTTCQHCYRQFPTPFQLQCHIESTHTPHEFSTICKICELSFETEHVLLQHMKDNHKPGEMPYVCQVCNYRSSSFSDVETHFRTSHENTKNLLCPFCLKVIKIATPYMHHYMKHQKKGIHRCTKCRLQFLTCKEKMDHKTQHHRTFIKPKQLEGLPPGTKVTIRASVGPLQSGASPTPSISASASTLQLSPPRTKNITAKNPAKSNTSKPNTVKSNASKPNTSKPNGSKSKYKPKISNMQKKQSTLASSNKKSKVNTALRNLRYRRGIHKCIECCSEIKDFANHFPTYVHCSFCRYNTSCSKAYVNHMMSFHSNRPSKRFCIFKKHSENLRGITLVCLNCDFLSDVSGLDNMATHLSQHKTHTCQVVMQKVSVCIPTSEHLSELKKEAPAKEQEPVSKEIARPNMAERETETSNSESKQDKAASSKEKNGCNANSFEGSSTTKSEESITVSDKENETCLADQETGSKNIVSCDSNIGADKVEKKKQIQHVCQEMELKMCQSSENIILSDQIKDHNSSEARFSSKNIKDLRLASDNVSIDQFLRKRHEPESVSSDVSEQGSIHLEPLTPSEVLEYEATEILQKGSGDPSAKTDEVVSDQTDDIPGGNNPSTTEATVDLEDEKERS
# [19] = target: DNA-binding protein Ikaros (Homo sapiens) (UniProt Q13422); test: Degradation of IKZF1 in human TMD8 cells by measuring protein level at 111 nM for 6 hrs using label free proteomic analysis; format: cell-based; method in brief: as §2
DC50 [3] [nM],Emax [4] [%],Emax [5] [%],DC50 [6] [nM],SMILES,IC50 [1] [nM],IC50 [2] [nM],also measured
,,,,Nc1ncnc2c1c(-c1ccc(Oc3ccccc3)cc1)nn2C1CCN(CCOCCOCC(=O)Nc2ccc3c(c2)C(=O)N(C2CCC(=O)NC2=O)C3=O)CC1 (centres undefined),12,100,
3.3,95,97,3.2,C[C@H]1CN(C(=O)CCCCCCNc2cccc3c2C(=O)N(C2CCC(=O)NC2=O)C3=O)CCN1c1ccc(Nc2cc(-c3ccnc(N4CCn5c(cc6c5CC(C)(C)C6)C4=O)c3CO)cn(C)c2=O)nc1 (some centres undefined),,,
1,95.7,97.4,0.9,C[C@H]1CN(C(=O)CCCNc2cccc3c2C(=O)N(C2CCC(=O)NC2=O)C3=O)CCN1c1ccc(Nc2cc(-c3ccnc(N4CCn5c(cc6c5CC(C)(C)C6)C4=O)c3CO)cn(C)c2=O)nc1 (some centres undefined),,,
> 3000,30.1,30,> 3000,C[C@H]1CN(C(=O)c2cccc3c2C(=O)N(C2CCC(=O)NC2=O)C3=O)CCN1c1ccc(Nc2cc(-c3ccnc(N4CCn5c(cc6c5CC(C)(C)C6)C4=O)c3CO)cn(C)c2=O)nc1 (some centres undefined),,,IC50 [7]: 7000 nM; Activity [8]: 0%; IC50 [9]: 320 nM; Kd [10]: 0.86 nM; Ratio [11]: 3
,,,,Nc1cccc2c1C(=O)N(C1CCC(=O)NC1=O)C2=O (centres undefined),,,Activity [12]: Dose-Dependent Effect
,,,,Cc1ncsc1-c1ccc(CNC(=O)[C@@H]2C[C@@H](O)CN2C(=O)[C@@H](NC(=O)COCCOCCCCCCC(=O)N2CCN(c3ccc(Nc4cc(-c5ccnc(N6CCn7c(cc8c7CC(C)(C)C8)C6=O)c5CO)cn(C)c4=O)nc3)[C@@H](C)C2)C(C)(C)C)cc1,,,Activity [13]: inactive
32.1,94,97.1,31.2,C[C@H]1CN(C(=O)CCCCCCCCCNc2cccc3c2C(=O)N(C2CCC(=O)NC2=O)C3=O)CCN1c1ccc(Nc2cc(-c3ccnc(N4CCn5c(cc6c5CC(C)(C)C6)C4=O)c3CO)cn(C)c2=O)nc1 (some centres undefined),,,
,,,,Cc1c(NC(=O)c2ccc(C(C)(C)C)cc2)cccc1-c1cn(C)c(=O)c(Nc2ccc(C(=O)N3CCN(CCCCCCNC(=O)CNc4cccc5c4C(=O)N(C4CCC(=O)NC4=O)C5=O)CC3)cc2)n1 (centres undefined),5.1,10.9,
,,,,Nc1ncnc2c1c(-c1ccc(Oc3ccccc3)cc1)nn2[C@@H]1CCCN(C(=O)c2cn(CCOCCOCCOCCNc3cccc4c3C(=O)N(C3CCC(=O)NC3=O)C4=O)nn2)C1 (some centres undefined),15,10.4,Activity [14]: Active; Activity [15]: Active; Activity [16]: Active; Activity [17]: inactive; Activity [18]: Active; Activity [19]: Active
9.7,95.6,96.9,7,C[C@H]1CN(CCCCCCOCCOCC(=O)Nc2cccc3c2C(=O)N(C2CCC(=O)NC2=O)C3=O)CCN1c1ccc(Nc2cc(-c3ccnc(N4CCn5c(cc6c5CC(C)(C)C6)C4=O)c3CO)cn(C)c2=O)nc1 (some centres undefined),,,

# Source: ChEMBL document CHEMBL5338787, “Discovery of Novel Bruton's Tyrosine Kinase PROTACs with Enhanced Selectivity and Cellular Efficacy” (J Med Chem, 2023)
